According to article PMC9444296 (Investigative Radiology, 2022):
Like-named read-outs stand apart in the source and are kept apart here. Where no end group is shown, it is not given here.

Assays:
[1] = Hepatocyte metabolic stability, negative and positive controls; assay type: in vitro ADME; conditions: hepatocyte incubation
[2] = Metabolic pathway study in human liver microsomes; assay type: in vitro ADME; conditions: 120 minutes
CYP2B6 [3] = target: CYP2B6 (Homo sapiens, UniProt P20813); conditions: CYP2B6, positive control selective inhibitor, human liver microsomes
Chain of CYP2B6 (Homo sapiens, UniProt P20813) (P20813 whole entry): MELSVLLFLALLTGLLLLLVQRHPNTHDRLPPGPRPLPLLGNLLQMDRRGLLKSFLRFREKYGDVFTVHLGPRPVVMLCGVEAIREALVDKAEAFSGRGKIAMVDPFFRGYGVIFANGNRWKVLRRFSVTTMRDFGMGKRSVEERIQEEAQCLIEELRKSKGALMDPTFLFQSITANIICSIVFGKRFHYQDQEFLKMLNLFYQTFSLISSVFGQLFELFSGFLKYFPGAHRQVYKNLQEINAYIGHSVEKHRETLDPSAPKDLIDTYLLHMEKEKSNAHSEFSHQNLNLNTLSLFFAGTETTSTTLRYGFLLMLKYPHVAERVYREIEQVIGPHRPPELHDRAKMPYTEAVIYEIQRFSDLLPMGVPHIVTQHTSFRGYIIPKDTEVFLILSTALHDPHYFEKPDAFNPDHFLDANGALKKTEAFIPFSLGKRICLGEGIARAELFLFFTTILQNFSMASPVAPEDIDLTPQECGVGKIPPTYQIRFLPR

CYP2C8 = CYP2C8 (Homo sapiens, UniProt P10632); assay: CYP2C8 inhibition in human liver microsomes; assay type: in vitro ADME; conditions: CYP2C8, positive control selective inhibitor
Chain of CYP2C8 (P10632 whole entry): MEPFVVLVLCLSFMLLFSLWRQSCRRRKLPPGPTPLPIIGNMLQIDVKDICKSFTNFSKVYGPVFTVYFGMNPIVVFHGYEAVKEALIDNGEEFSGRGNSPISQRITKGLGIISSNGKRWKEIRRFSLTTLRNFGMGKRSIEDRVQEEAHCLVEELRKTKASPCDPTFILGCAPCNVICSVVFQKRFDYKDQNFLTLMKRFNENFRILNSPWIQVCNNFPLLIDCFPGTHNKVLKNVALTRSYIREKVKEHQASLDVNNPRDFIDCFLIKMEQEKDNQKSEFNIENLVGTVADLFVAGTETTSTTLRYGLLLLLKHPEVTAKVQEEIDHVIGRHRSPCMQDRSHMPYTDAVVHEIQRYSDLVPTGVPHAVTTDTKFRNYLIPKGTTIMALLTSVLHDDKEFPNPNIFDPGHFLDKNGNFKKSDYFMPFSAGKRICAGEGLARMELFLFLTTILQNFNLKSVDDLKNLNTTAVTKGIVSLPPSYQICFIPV

[4] = test system: PC3 human prostate cancer xenografts; assay: Contrast-enhanced MRI of PC3 prostate tumor xenografts in rats; assay type: in vivo, rat; conditions: PC3 tumors in rats, 0.1 mmol/kg IV, 3 T, n = 6
Method in brief: (§1)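 Male rats carried subcutaneous flank xenografts of 4 × 10⁶ PC3 or 8 × 10⁶ LNCaP cells in Matrigel-PBS (1:1) and were imaged once tumours exceeded 100 mm³. Scans used 1 mm slices, 2 averages and a 128 × 128 matrix. The same tumour-bearing rats were reused across agents and doses, with a clinical Gd agent at 0.1 mmol Gd/kg as comparator.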

[5] = test system: LNCaP human prostate tumors; assay: Contrast-enhanced MRI of LNCaP prostate tumor xenografts in rats; assay type: in vivo, rat; conditions: 0.1 mmol/kg IV, 3 T, n = 3
Method in brief: as §1

[6] = cited from earlier work
CYP2B6 [7] = conditions: positive control 1000 μM, CYP2B6, human primary hepatocytes
CYP2C9 = CYP2C9 (Homo sapiens, UniProt P11712); assay: CYP2C9 inhibition in human liver microsomes; conditions: CYP2C9, positive control selective inhibitor, human liver microsomes
Chain of CYP2C9 (P11712 whole entry, the tested form may be a part): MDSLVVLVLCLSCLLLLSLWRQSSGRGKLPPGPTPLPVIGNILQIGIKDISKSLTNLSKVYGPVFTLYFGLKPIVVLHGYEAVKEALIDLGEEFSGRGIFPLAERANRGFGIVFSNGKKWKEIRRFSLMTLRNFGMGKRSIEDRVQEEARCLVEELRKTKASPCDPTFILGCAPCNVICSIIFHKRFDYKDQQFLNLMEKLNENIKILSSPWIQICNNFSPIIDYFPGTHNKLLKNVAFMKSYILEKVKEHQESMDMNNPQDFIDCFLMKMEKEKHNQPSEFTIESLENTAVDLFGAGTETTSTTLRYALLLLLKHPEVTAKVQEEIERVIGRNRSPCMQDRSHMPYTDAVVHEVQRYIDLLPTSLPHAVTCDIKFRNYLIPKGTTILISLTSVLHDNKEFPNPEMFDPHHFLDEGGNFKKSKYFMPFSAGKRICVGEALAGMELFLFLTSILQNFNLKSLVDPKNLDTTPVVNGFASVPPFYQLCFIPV

EDB protein fragment = EDB protein fragment (Homo sapiens, UniProt P02751); conditions: cited from earlier work
Chain of EDB protein fragment (P02751 1271-1359 limits assumed): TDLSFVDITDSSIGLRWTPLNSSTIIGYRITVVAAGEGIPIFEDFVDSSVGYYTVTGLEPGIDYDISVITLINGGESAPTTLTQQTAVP

CYP1A2 = conditions: positive control 50 μM, CYP1A2, human primary hepatocytes
CYP2D6 = CYP2D6 (Homo sapiens, UniProt P10635); assay: CYP2D6 inhibition in human liver microsomes; assay type: in vitro ADME; conditions: CYP2D6, positive control selective inhibitor, human liver microsomes
Chain of CYP2D6 (P10635 whole entry): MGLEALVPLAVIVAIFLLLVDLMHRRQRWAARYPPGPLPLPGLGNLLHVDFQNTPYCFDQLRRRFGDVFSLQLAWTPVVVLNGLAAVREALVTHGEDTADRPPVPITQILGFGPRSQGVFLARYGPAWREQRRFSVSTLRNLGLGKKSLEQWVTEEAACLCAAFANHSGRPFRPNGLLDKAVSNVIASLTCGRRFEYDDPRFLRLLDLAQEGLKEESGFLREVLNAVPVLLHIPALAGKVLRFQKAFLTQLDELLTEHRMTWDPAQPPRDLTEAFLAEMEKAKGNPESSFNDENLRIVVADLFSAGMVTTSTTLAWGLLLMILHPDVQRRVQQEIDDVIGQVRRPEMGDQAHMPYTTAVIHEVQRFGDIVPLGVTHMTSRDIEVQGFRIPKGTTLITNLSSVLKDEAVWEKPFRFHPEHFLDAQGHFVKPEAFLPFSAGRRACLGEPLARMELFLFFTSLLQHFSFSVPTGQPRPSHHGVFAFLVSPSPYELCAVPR

C[C@]12CC[C@H]3[C@@H](CCC4=CC(=O)CC[C@@]43C)[C@@H]1CC[C@@H]2O [testosterone, reference compound]
remaining substrate in the positive control [1]: 9.29%
remaining testosterone (systematic control) [2]: 11.4%

S=P(N1CC1)(N1CC1)N1CC1 [thiotepa, reference compound]
enzyme activity decreased by (CYP2B6 [3]): 89.2%

CC(C)(O)c1ccccc1CC[C@@H](SCC1(CC(=O)O)CC1)c1cccc(/C=C/c2ccc3ccc(Cl)cc3n2)c1 [montelukast, reference compound]
enzyme activity decreased by (CYP2C8): 80.0%

CC(O)CN1CCN(CC(=O)[O-])CCN(CC(=O)[O-])CCN(CC(=O)[O-])CC1.[Gd+3] (centres unmarked) [Gadoteridol, gadoteridol]
CNR ([4]; 10 minutes postinjection): 1.32 ± 0.58
CNR ([4]; 30 minutes postinjection): 1.714 ± 0.69
CNR [5]: 1.79 ± 0.74
r1 Relaxivity ([6]; 1.4 T, H2O): 3.2 (H2O) mM^−1 s^−1
r1 Relaxivity ([6]; 1.5 T, H2O): 2.9 (H2O) mM^−1 s^−1
r1 Relaxivity ([6]; 1.5 T, plasma): 4.1 mM⁻¹ s⁻¹
r1 Relaxivity ([6]; 3.0 T, H2O): 2.8 (H2O) mM^−1 s^−1
r1 Relaxivity ([6]; 3.0 T, plasma): 3.7 mM⁻¹ s⁻¹

CCC1(c2ccccc2)C(=O)NC(=O)NC1=O [phenobarbital, reference compound]
increase of enzyme activity vs vehicle control (CYP2B6 [7]): ~12 fold
increase of mRNA expression vs vehicle control (CYP2B6 [7]): ~14 fold

Nc1ccc(S(=O)(=O)Nc2ccnn2-c2ccccc2)cc1 [sulfaphenazole, reference compound]
enzyme activity decreased by (CYP2C9): 87.4%

O=c1ccc2ccc(O)cc2o1 [7-hydroxycoumarin]
remaining substrate in the positive control [1]: 18.8%

TVRTSAD [ZD2]
binding affinity to the EDB fragment (EDB protein fragment): moderate binding affinity

COc1ccc2[nH]c([S+]([O-])Cc3ncc(C)c(OC)c3C)nc2c1 (centres unmarked) [omeprazole, reference compound]
increase of enzyme activity vs vehicle control (CYP1A2): about 40 fold
increase of mRNA expression vs vehicle control (CYP1A2): about 62 fold

C=C[C@H]1C[N@@]2CC[C@H]1C[C@@H]2[C@@H](O)c1ccnc2ccc(OC)cc12 [quinidine, reference compound]
enzyme activity decreased by (CYP2D6): 91.2%
